Laboratory results as given in ChEMBL document CHEMBL1123543, “3,7-Diazabicyclane: a new narcotic analgesic” (J Med Chem, 1986).
Calls of active or inactive are those of the source.

Assays:
[1] = biological target: Opioid receptor (Rattus norvegicus, UniProt P33533+P34975+P33535); test: Concentration required to inhibit opiate receptor using radioligand [3H]- Etorphine; format: protein assay
[2] = system: Rattus norvegicus; test: Effective dose for analgetic activity on intracerebroventricular administration in rats using tail flick test; Inactive; format: functional, organism-based
Method in brief: (§1)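 Rats had cannulae stereotaxically implanted in the lateral ventricle (AP 0.0, L 2.0 from bregma, 3.5 mm below dura) and recovered for 2 weeks. Methanesulfonate salts in artificial rat CSF were injected icv at 10 μL over 30 s, with doses given as total amount. CSF alone served as control. After 0.5 h of acclimation in restraint, the tail was immersed 5 cm in 55 °C water at 5, 10, 15 and 20 min. Withdrawal latency was timed with a 30 s cutoff, averaging three observations. ED50 and 95% confidence limits were derived by Litchfield–Wilcoxon.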

[3] = system: Mus musculus; test: Effective dose for analgetic activity on subcutaneous administration in mice using Writhing test; Inactive; format: functional, organism-based
Method in brief: (§2)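 Mouse acetic acid writhing assay. Compounds were given as methanesulfonic acid salts, dissolved in deionized water and injected subcutaneously. ED50 values and 95% confidence limits were calculated by the Litchfield–Wilcoxon method.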

[4] = system: Mus musculus; test: Effective dose for analgetic activity on subcutaneous administration in mice using Writhing test; format: functional; conditions: sc; method in brief: as §2
[5] = system: Mus musculus; test: Effective dose for analgetic activity on subcutaneous administration in mice using Writhing test; Inactive at 460 uM/kg; format: functional, organism-based; method in brief: as §2
[6] = system: Rattus norvegicus; test: Effective dose for analgetic activity on intracerebroventricular administration in rats using tail flick test; Inactive at 780 nM; format: functional, organism-based; method in brief: as §1
[7] = system: Rattus norvegicus; test: Effective dose for analgetic activity on intracerebroventricular administration in rats using tail flick test; format: functional; method in brief: as §1

| Structure (SMILES) | IC50 [1] | ED50 [2] | ED50 [3] | ED50 [4] | ED50 [5] | ED50 [6] | ED50 [7] |
| --- | --- | --- | --- | --- | --- | --- | --- |
| COC(c1ccccc1)C1C2CN(C)CC1CN(C)C2 (stereo not drawn) | 7200 nM | inactive | inactive | – | – | – | – |
| COC(c1cccc(O)c1)C1C2CN(C)CC1CN(C)C2 (stereo not drawn) | 2300 nM | – | – | 0.56 µmol/kg | – | – | – |
| CCC(=O)OC(c1ccccc1)C1C2CN(C)CC1CN(C)C2 (stereo not drawn) | 7600 nM | – | – | – | inactive | inactive | – |
| CCC(=O)OC(c1cccc(O)c1)C1C2CN(C)CC1CN(C)C2 (stereo not drawn) | 530 nM | – | – | 0.85 µmol/kg | – | – | 25 nM |
| CN1CC[C@]23c4c5ccc(O)c4O[C@H]2[C@@H](O)C=C[C@H]3[C@H]1C5 [MORPHINE] | – | – | – | 3 µmol/kg | – | – | 23 nM |
